This is an account of results in ChEMBL document CHEMBL4261570, “Design, Synthesis and Preliminary Antimicrobial Evaluation of N-Alkyl Chain Tethered C-5 Functionalized Bis-Isatins” (Medchemcomm, 2017).

Calls of active or inactive are those of the source. The calls are words filed in the database; no cut-off is given here.

For one data set, the system named is Entamoeba histolytica. In words: Antiparasitic activity against Entamoeba histolytica HM-1:IMSS trophozoites assessed as parasite growth inhibition at 50 uM after 48 hrs by ATP bioluminescence-based CellTiter-Glo luminescent cell viability assay relative to control. The settings on record: for inhibition of growth at 50 µM: read-out: GI. Type of data set: functional. The method, boiled down: (§1)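 Trophozoites kept axenically in TYI-S-33 with penicillin and streptomycin. Each well held 5000 trophozoites and was incubated 48 h at 37 °C under anaerobic conditions in a GasPak pouch. Read-out was CellTiter-Glo ATP luminescence. Controls were 0.5% DMSO vehicle and 30 μM metronidazole. Primary screen at 50 μM in duplicate; hits were those above 50% inhibition. EC50 came from triplicate 8-point series (0.39–50 μM) and dose-response curves.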
(In ATP-based viability assays light output follows the ATP content of the culture.)

The test system of data set [1] is Limosilactobacillus reuteri. In words: Toxicity in Lactobacillus reuteri ATCC 23272 at 100 uM measured after overnight incubation by disc diffusion method. Type of data set: organism-based. The following applies: in vivo. In a few lines: (§2)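 Grown in Lactobacilli MRS at 37 °C under anaerobic conditions. Blank 6 mm discs were soaked 20 min at room temperature in a 100 μM working dilution in medium. Discs were placed on streaked agar alongside DMSO vehicle and antibiotic discs (levofloxacin, gentamicin), incubated overnight at 37 °C, and zones of inhibition measured in mm.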
Background: Agar diffusion results depend on both activity and mobility in agar.

The subject of data set [2] is Giardia intestinalis. In words: Antiparasitic activity against Giardia lamblia WB trophozoites assessed as parasite growth inhibition at 50 uM after 48 hrs by ATP bioluminescence-based CellTiter-Glo luminescent cell viability assay relative to control. Type of data set: functional. The following applies: Giardia duodenalis; for inhibition of growth at 50 µM: read-out: GI. In a few lines:
as §1

The subject of data set [3] is Lacticaseibacillus rhamnosus. In words: Toxicity in Lactobacillus rhamnosus ATCC 53103 at 100 uM measured after overnight incubation by disc diffusion method. Type of data set: organism-based, GG. The settings on record: in vivo. The method, boiled down:
as §2

In data set [4] the test system is Saccharomyces cerevisiae. Nature of the data set: Antifungal activity against Saccharomyces cerevisiae BY4741 assessed as fungal growth at 500 uM after 24 hrs by microtiter plate liquid bioassay (reference value: 100%). Type of data set: functional.
The next data set relates to Trichomonas vaginalis. In words: Antiparasitic activity against Trichomonas vaginalis assessed as parasite growth inhibition at 50 uM after 24 hrs by hemacytometer relative to control. The data set is classed as functional. The settings on record: read-out: GI. The method, boiled down: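 G3 strain cultured in TYM Diamond's medium in 15 mL tubes, with compound in DMSO. Controls were untreated and 0.1% DMSO. After 24 h, cells were counted by hemacytometer and normalized to the DMSO controls. Screening was at 50 μM. IC50 came from titrations of 5–40 μM with variable-slope regression, 4 independent trials on different days, and was then re-confirmed.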

Data set [5] deals with Aspergillus parasiticus. Nature of the data set: Antifungal activity against Aspergillus parasiticus NRRL5862 assessed as fungal growth at 500 uM after 24 hrs by microtiter plate liquid bioassay (reference value: 100%). Type of data set: functional. The method, boiled down:
(§3)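 A. parasiticus grown at 35 °C on PDA. Liquid assay in RPMI 1640, 3 × 104 to 5 × 10^4 CFU per mL, triplicate wells, 35 °C. Compounds in DMSO (<2% in media). No-treatment wells carry matched DMSO. Wells scored visually 0–4 versus the no-treatment control: 0 clear, 1 25%, 2 50%, 3 75%, 4 no reduction. Scoring follows CLSI M38-A.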

The subject of data set [6] is Lactobacillus acidophilus. In words: Toxicity in Lactobacillus acidophilus ATCC 43560 at 100 uM measured after overnight incubation by disc diffusion method. The data set is classed as organism-based. The following applies: in vivo. In a few lines: as §2
In data set [7] the test system is Saccharomyces cerevisiae. Nature of the data set: Antifungal activity against Saccharomyces cerevisiae BY4741 assessed as fungal growth at 500 uM after 48 hrs by microtiter plate liquid bioassay (reference value: 100%). Type of data set: functional.
For data set [8], the system named is Aspergillus parasiticus. In words: Antifungal activity against Aspergillus parasiticus NRRL5862 assessed as fungal growth at 500 uM after 48 hrs by microtiter plate liquid bioassay (reference value: 100%). Type of data set: functional. In a few lines:
as §3

The subject of the next data set is Naegleria fowleri. Nature of the data set: Antiparasitic activity against Naegleria fowleri KUL trophozoites assessed as parasite growth inhibition after 48 hrs by ATP bioluminescence-based CellTiter-Glo luminescent cell viability assay. The data set is classed as functional, organism-based. In a few lines: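 Strain KUL trophozoites cultured axenically in Nelson's medium with 10% FBS at 37 °C. Each well held 10 000 trophozoites, incubated under aerobic conditions without the anaerobe pouch. Read-out was CellTiter-Glo luminescence. Positive control was 50 μM amphotericin B. Hits were serially diluted in triplicate, 8 points from 0.39 to 50 μM, and EC50 was taken from dose-response curves.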

A further data set concerns Escherichia coli. Nature of the data set: Toxicity in Escherichia coli K-12 MG1655 at 100 uM measured after overnight incubation by disc diffusion method. The data set is classed as organism-based, K-12 substr. MG1655. The settings on record: in vivo. In a few lines: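 Grown in Luria broth at 37 °C under aerobic conditions. Blank 6 mm discs were soaked 20 min at room temperature in a 100 μM working dilution in medium. Discs were placed on streaked agar alongside DMSO vehicle and antibiotic discs (levofloxacin, gentamicin), incubated overnight at 37 °C, and inhibition zones measured in mm.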

Data set [9] deals with Giardia intestinalis. In words: Antiparasitic activity against Giardia lamblia WB trophozoites assessed as parasite growth inhibition after 48 hrs by ATP bioluminescence-based CellTiter-Glo luminescent cell viability assay. The data set is classed as functional, organism-based. The settings on record: Giardia duodenalis. The method, boiled down:
as §1

For the compound `O=C1C(=O)N(CCBr)c2ccccc21`, the inhibition of growth at 50 µM was 7.23% in the data set with Entamoeba histolytica, 47.2% in the data set on Giardia intestinalis [2] and 62.5% in the data set with Trichomonas vaginalis. Besides, the Activity result is “Non-Toxic” in [1]; “Non-Toxic” in data set [3]; 25% with Saccharomyces cerevisiae [4]; 75 - 100% in the data set with Aspergillus parasiticus [5]; “Non-Toxic” in data set [6]; 75% in the data set with Saccharomyces cerevisiae [7]. The figures for the Activity with Aspergillus parasiticus [8] and in the data set on Escherichia coli were 100% and “Non-Toxic”, respectively. For the same compound, the IC50 – broadly, the concentration that inhibits the measured activity by half – in the data set on Naegleria fowleri came to 23.6 µM.
For `O=C1C(=O)N(CCCCCN2C(=O)C(=O)c3cc(F)ccc32)c2ccccc21`, the “growth inhibition (GI)” value in the data set on Entamoeba histolytica and in the data set with Giardia intestinalis [2] was “inactive” throughout. For the same compound, the Activity result is given as “Non-Toxic” in data set [1]; “Non-Toxic” in [3]; 50% with Saccharomyces cerevisiae [4]; 100% in the data set on Aspergillus parasiticus [5]; “Non-Toxic” in data set [6]; 75% in the data set on Saccharomyces cerevisiae [7]. In addition, the Activity in the data set on Aspergillus parasiticus [8] is on record as 100%; with Escherichia coli, “Non-Toxic”. Moreover, in the data set with Trichomonas vaginalis, the inhibition of growth at 50 µM was 100%. Besides, the concentration for half-maximal inhibition (IC50) in the data set on Naegleria fowleri was 27.3 µM.
Regarding `CCCCCCCCCCCCCCCCOP(=O)([O-])OCC[N+](C)(C)C` [MILTEFOSINE], the 50% inhibitory concentration (IC50) with Naegleria fowleri is 54.5 µM.
The same measure, in the same setting: the same measure for `C[C@@H]1[C@H](O)[C@@H](C)/C=C/C=C/C=C/C=C/C=C/C=C/C=C/[C@H](O[C@@H]2O[C@H](C)[C@@H](O)[C@H](N)[C@@H]2O)C[C@@H]2O[C@](O)(C[C@@H](O)C[C@@H](O)[C@H](O)CC[C@@H](O)C[C@@H](O)CC(=O)O[C@H]1C)C[C@H](O)[C@H]2C(=O)O` [AMPHOTERICIN B]: 0.2 µM.
As for `O=C1C(=O)N(CCCCCN2C(=O)C(=O)c3ccccc32)c2ccccc21`, in the data set on Giardia intestinalis [9], the 50% inhibitory concentration (IC50) stood at 26 µM. Besides, the inhibition of growth at 50 µM was 100% in the data set with Entamoeba histolytica, 94.3% in the data set on Giardia intestinalis [2] and 90.9% in the data set with Trichomonas vaginalis. For the same compound, the Activity result (in data set [1]; in data set [3]; in data set [6]; in the data set on Escherichia coli) was “Non-Toxic” throughout.
With `O=C1C(=O)N(CCCCCN2C(=O)C(=O)c3cc(Cl)ccc32)c2ccccc21`, the figures for the IC50 in the data set with Giardia intestinalis [9] and in the data set on Naegleria fowleri were 23.9 µM and 14.8 µM, respectively. The inhibition of growth at 50 µM with Entamoeba histolytica, in the data set with Giardia intestinalis [2] and in the data set with Trichomonas vaginalis was 100% in each case. Further, the Activity entry (in data set [1]; in [3]; in data set [6]; in the data set on Escherichia coli) was “Non-Toxic” in each case.
In the case of `O=C1C(=O)N(CCCCBr)c2ccccc21`, the inhibition of growth at 50 µM was 8.47% with Entamoeba histolytica, 20.9% with Giardia intestinalis [2] and 89.8% in the data set with Trichomonas vaginalis. The Activity entry is “Non-Toxic” in data set [1]; “Non-Toxic” in [3]; 0% in the data set on Saccharomyces cerevisiae [4]; 75 - 100% with Aspergillus parasiticus [5]; “Non-Toxic” in data set [6]; 50% in the data set with Saccharomyces cerevisiae [7]. In addition, the values for the Activity in the data set on Aspergillus parasiticus [8] and in the data set with Escherichia coli were 100% and “Non-Toxic”, respectively. The 50% inhibitory concentration (IC50) in the data set on Naegleria fowleri stood at 14.5 µM.
With `O=C1C(=O)N(CCCCCCCCN2C(=O)C(=O)c3ccccc32)c2ccccc21`, in the data set with Giardia intestinalis [9], the concentration for half-maximal inhibition (IC50) is 38 µM. Also, the inhibition of growth at 50 µM came to 100% in the data set on Entamoeba histolytica, 80.7% in the data set with Giardia intestinalis [2] and 30.3% with Trichomonas vaginalis. Also, the Activity result (in [1]; in data set [3]; in [6]; with Escherichia coli) was “Non-Toxic” each time.
